In ChEMBL document CHEMBL4190259, “Constituents of Polygala flavescens ssp. flavescens and Their Activity as Inhibitors of Human Lactate Dehydrogenase” (J Nat Prod, 2017):

The compounds below were run against L-lactate dehydrogenase A chain (Homo sapiens, UniProt P00338) (assay: Inhibition of human liver LDH5 using pyruvate as substrate and NADH as cofactor measured after 15 mins by fluorescence assay).
In short: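 Purified human LDH isoform 5, forward reaction (pyruvate to lactate) in 100 mM phosphate buffer pH 7.4 with 200 μM pyruvate and 40 μM NADH. Seven concentrations from 500 to 0.7 μM, each in duplicate, DMSO not above 4%. NADH consumption read by fluorescence (ex 340, em 460 nm) after 15 min. Compound background fluorescence or quenching subtracted. IC50 from concentration–response curves.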

SMILES | IC50
COc1cc(/C=C/C(=O)OC[C@H]2O[C@H](O[C@]3(CO)O[C@H](CO)[C@@H](O)[C@@H]3OC(=O)/C=C/c3cc(OC)c(O)c(OC)c3)[C@H](O)[C@@H](O)[C@@H]2O)cc(OC)c1O | 90.4 µM
O=C(OC[C@H]1O[C@@](CO)(O[C@H]2O[C@H](CO)[C@@H](O)[C@H](O[C@@H]3O[C@H](CO)[C@@H](O)[C@H](O)[C@H]3O)[C@H]2O)[C@@H](O)[C@@H]1O)c1ccccc1 | > 500 µM
COc1cc(/C=C/C(=O)OC[C@H]2O[C@H](O[C@]3(CO)O[C@H](CO)[C@@H](O)[C@@H]3OC(=O)/C=C/c3cc(OC)c(O)c(OC)c3)[C@H](O)[C@@H](O[C@@H]3O[C@H](CO)[C@@H](O)[C@H](O)[C@H]3O)[C@@H]2O)cc(OC)c1O | 191 µM
C[C@@H]1O[C@@H](OC[C@H]2O[C@@H](Oc3c(-c4ccc(O)c(O)c4)oc4cc(O)cc(O)c4c3=O)[C@H](O[C@@H]3OC[C@](O)(COC(=O)/C=C/c4ccc(O)cc4)[C@H]3O)[C@@H](O)[C@@H]2O)[C@H](O)[C@H](O)[C@H]1O | > 500 µM
CC(=O)O[C@@H]1[C@H](O[C@@H]2OC[C@](O)(CO)[C@H]2O)[C@@H](O[C@@H]2O[C@@H](C)[C@H](O)[C@@H](O)[C@H]2O)[C@H](OC(=O)[C@]23CCC(C)(C)C[C@H]2C2=CC[C@@H]4[C@@]5(C)C[C@H](O)[C@H](O[C@@H]6O[C@H](CO)[C@@H](O)[C@H](O)[C@H]6O)[C@@](C)(C(=O)O)[C@@H]5CC[C@@]4(C)[C@]2(C)CC3)O[C@H]1C | > 500 µM
C[C@@H]1O[C@@H](OC[C@H]2O[C@@H](Oc3c(-c4ccc(O)c(O)c4)oc4cc(O)cc(O)c4c3=O)[C@H](O)[C@@H](O)[C@@H]2O)[C@H](O)[C@H](O)[C@H]1O [RUTIN] | > 500 µM

Second part, the compound after the results:

IC50 | SMILES
> 500 µM | C[C@@H]1O[C@@H](OC[C@H]2O[C@@H](Oc3c(-c4ccc(O)c(O)c4)oc4cc(O)cc(O)c4c3=O)[C@H](O[C@@H]3OC[C@](O)(CO)[C@H]3O)[C@@H](O)[C@@H]2O)[C@H](O)[C@H](O)[C@H]1O
> 500 µM | C[C@@H]1O[C@@H](OC[C@H]2O[C@@H](Oc3c(-c4ccc(O)c(O)c4)oc4cc(O)cc(O)c4c3=O)[C@H](O[C@@H]3OC[C@](O)(COC(=O)c4ccccc4)[C@H]3O)[C@@H](O)[C@@H]2O)[C@H](O)[C@H](O)[C@H]1O
> 500 µM | CC(=O)OC[C@H]1O[C@H](O[C@]2(CO)O[C@H](COC(=O)c3ccccc3)[C@@H](O)[C@@H]2O)[C@H](O)[C@@H](O[C@@H]2O[C@H](CO)[C@@H](O)[C@H](O)[C@H]2O)[C@@H]1O
> 500 µM | COc1cc(/C=C/C(=O)OC[C@@]2(O)CO[C@@H](O[C@H]3[C@H](Oc4c(-c5ccc(O)c(O)c5)oc5cc(O)cc(O)c5c4=O)O[C@H](CO[C@@H]4O[C@@H](C)[C@H](O)[C@@H](O)[C@H]4O)[C@@H](O)[C@@H]3O)[C@@H]2O)cc(OC)c1O
> 500 µM | COc1cc(/C=C/C(=O)OC[C@@]2(O)CO[C@@H](O[C@H]3[C@H](Oc4c(-c5ccc(O)c(O)c5)oc5cc(O)cc(O)c5c4=O)O[C@H](CO[C@@H]4O[C@@H](C)[C@H](O)[C@@H](O)[C@H]4O)[C@@H](O)[C@@H]3O)[C@@H]2O)ccc1O
